Data on 19 compounds can be found in ChEMBL document CHEMBL1158162, “Identifying structural features on 1,1-diphenyl-hexahydro-oxazolo[3,4-a]pyrazin-3-ones critical for Neuropeptide S antagonist activity” (2008).

Assay [1] can be described thus: Antagonist activity at NPS Ile107 mutant receptor expressed in RD-HGA16 cells assessed by calcium mobilization by FlexStation assay. It is filed as functional. Put shortly:
(§1)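 Cells loaded with calcium3 dye for 1 h; calcium mobilization read on FlexStation. Compounds tested separately for intrinsic activity and for inhibition of NPS. Ke from an 8-point half-log NPS concentration-response run with and without one compound concentration, at least two concentrations giving at least four-fold rightward EC50 shift; Ke = [L]/(DR-1). Mean ± SE, at least three independent experiments.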
(In general: Calcium flux is commonly read through the fluorescence of an indicator in the cells.)

Assay [2] can be described thus: Antagonist activity at NPS Asn107 mutant receptor expressed in RD-HGA16 cells assessed by calcium mobilization by FlexStation assay. It is filed as functional. Put shortly:
as §1

The test system of the next assay is RD-HGA16. Nature of the assay: Ratio of Ke for NPS Asn107 mutant receptor to Ke for NPS Ile107 mutant receptor expressed in RD-HGA16 cells. It is filed as cell-based.
Assay [3] can be described thus: Antagonist activity at NPS Ile107 mutant receptor expressed in RD-HGA16 cells. Type of assay: functional. A digest of the protocol: as §1
A short description of assay [4]: Antagonist activity at NPS Asn107 mutant receptor expressed in RD-HGA16 cells. It is filed as functional. Put shortly: as §1

On to `O=C1OC(c2ccccc2)(c2ccccc2)C2CN(C(=S)NCCN3CCCCC3)CCN12` (stereo unspecified), for which the figures for the Ke in assay [1] and in assay [2] were 280 nM and 354 nM, respectively. The Ratio Ke with RD-HGA16 was 1.3.

As to `O=C(OCc1ccccc1)N1CCN2C(=O)OC(c3ccccc3)(c3ccccc3)C2C1` (stereo unspecified), the Ke came out at 354 nM in assay [1] and 353 nM in assay [2]. Further, the Ratio Ke with RD-HGA16 was 1.

In the case of `O=C(NCCc1ccc(F)cc1)N1CCN2C(=O)OC(c3ccccc3)(c3ccccc3)C2C1` (stereo unspecified), the values for the Ke in assay [1] and in assay [2] were 321 nM and 326 nM, respectively. Besides, the Ratio Ke in the assay on RD-HGA16 turned out to be 1.

On to `CN(Cc1ccc(F)cc1)C(=O)N1CCN2C(=O)OC(c3ccccc3)(c3ccccc3)C2C1` (stereo unspecified), for which the results for the Ke in assay [1] and in assay [2] were 214 nM and 588 nM, respectively. For the same compound, in the assay on RD-HGA16, the Ratio Ke came out at 2.8.

In the case of `O=C1OC(c2ccccc2)(c2ccccc2)C2CN(C(=S)NCCN3CCOCC3)CCN12` (stereo unspecified), the Ke in assay [1] turned out to be 3760 nM; in assay [2], 2560 nM. The Ratio Ke with RD-HGA16 is 0.7.

For the compound `O=C(NCc1ccc(F)cc1)N1CCN2C(=O)OC(c3ccccc3)(c3ccccc3)C2C1` (stereo unspecified), the Ke in assay [1] turned out to be 13.7 nM; in assay [2], 52 nM. In addition, the Kb in assay [1] (RD-HGA16) amounted to 0.0279 µM; in assay [2] (RD-HGA16), 0.0169 µM; in assay [3] it was 0.0279 µM; in assay [4] it was 0.0169 µM. The Ratio Ke in the assay with RD-HGA16 is 3.8.

Consider `O=C(NCCN1CCCCC1)N1CCN2C(=O)OC(c3ccccc3)(c3ccccc3)C2C1` (stereo unspecified), for which the Ke in assay [1] was 109 nM; in assay [2], 490 nM. In the assay with RD-HGA16, the Ratio Ke stood at 4.5.

Turning to `O=C(CCc1ccc(F)cc1)N1CCN2C(=O)OC(c3ccccc3)(c3ccccc3)C2C1` (stereo unspecified), the values for the Ke in assay [1] and in assay [2] were 339 nM and 460 nM, respectively. In the assay on RD-HGA16, the Ratio Ke came out at 1.4.

As for `O=C(NCc1ccccc1)N1CCN2C(=O)OC(c3ccccc3)(c3ccccc3)C2C1` (stereo unspecified), the Ke in assay [1] is on record as 9.9 nM; in assay [2] it was 47 nM. The Ratio Ke in the assay on RD-HGA16 was 4.8. The Kb in assay [3] stood at 0.0326 µM; in assay [4], 0.0217 µM.

Take `C[C@@H](NC(=O)N1CCN2C(=O)OC(c3ccccc3)(c3ccccc3)C2C1)c1ccccc1` (stereo partly specified): the figures for the Ke in assay [1] and in assay [2] were 317 nM and 229 nM, respectively. For the same compound, the Ratio Ke in the assay on RD-HGA16 is 0.7.

For `O=C1OC(c2ccccc2)(c2ccccc2)C2CN(CCCCc3ccc(F)cc3)CCN12` (stereo unspecified), the Ke in assay [1] is 1110 nM; in assay [2], 1100 nM. In addition, the Ratio Ke in the assay with RD-HGA16 amounted to 1.

For `O=C(NCCCc1ccccc1)N1CCN2C(=O)OC(c3ccccc3)(c3ccccc3)C2C1` (stereo unspecified), the Ke in assay [1] amounted to 309 nM; in assay [2] it was 417 nM. Also, in the assay on RD-HGA16, the Ratio Ke came to 1.3.

Turning to `CCOC(=O)CNC(=O)N1CCN2C(=O)OC(c3ccccc3)(c3ccccc3)C2C1` (stereo unspecified), the Ke was 726 nM in assay [1] and 1260 nM in assay [2]. The Ratio Ke in the assay with RD-HGA16 is 1.7.

As to `O=C(NCCCCc1ccccc1)N1CCN2C(=O)OC(c3ccccc3)(c3ccccc3)C2C1` (stereo unspecified), the values for the Ke in assay [1] and in assay [2] were 537 nM and 437 nM, respectively. Moreover, in the assay with RD-HGA16, the Ratio Ke worked out at 0.8.

Regarding `O=C(NCCc1ccc2c(c1)OCO2)N1CCN2C(=O)OC(c3ccccc3)(c3ccccc3)C2C1` (stereo unspecified), the Ke turned out to be 567 nM in assay [1] and 690 nM in assay [2]. In addition, the Ratio Ke in the assay with RD-HGA16 was 1.2.

For the compound `O=C(COc1ccc(F)cc1)N1CCN2C(=O)OC(c3ccccc3)(c3ccccc3)C2C1` (stereo unspecified), the Ke worked out at 244 nM in assay [1] and 267 nM in assay [2]. For the same compound, the Ratio Ke in the assay on RD-HGA16 was 1.1.

As to `N[C@H](Cc1ccccc1)C(=O)N1CCN2C(=O)OC(c3ccccc3)(c3ccccc3)C2C1` (stereo partly specified), the Ke in assay [1] amounted to 911 nM; in assay [2], 4640 nM. Moreover, in the assay with RD-HGA16, the Ratio Ke came to 5.1.

As for `O=C(O)CNC(=O)N1CCN2C(=O)OC(c3ccccc3)(c3ccccc3)C2C1` (stereo unspecified), the Ke in assay [1] and in assay [2] was > 4000 nM throughout.

On to `CN1CCN2C(=O)OC(c3ccccc3)(c3ccccc3)C2C1` (stereo unspecified), for which the Ke in assay [1] and in assay [2] was > 4000 nM in each case.

The term Kb denotes the affinity of an antagonist, worked out from how it opposes an agonist.
